Experiments:
[1] = target: 5-hydroxytryptamine receptor 7 (Homo sapiens, UniProt P34969); assay: Displacement of [3H]LSD from human recombinant 5HT7 receptor expressed in CHO cell membrane; format: cell membranes
Procedure, shortened: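 Membranes incubated with 3 nM [3H]LSD in 0.25 mL 50 mM Tris·HCl pH 7.4, 10 mM MgCl2, 0.5 mM EDTA, 90 min at 27 °C. Filtered on GF/C presoaked in 0.3% PEI and counted. Nonspecific binding with 0.5 uM methiothepin. 7-8 concentrations tested in duplicate, three assays. IC50 from nonlinear regression.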

[2] = target: T1, 5-hydroxytryptamine receptor 1A (Homo sapiens, UniProt P08908); assay: Displacement of [3H]8-OH-DPAT from human recombinant 5HT1A receptor expressed in CHOK1 cell membrane; format: cell membranes, CHO-K1
T1 sequence (P08908 whole entry): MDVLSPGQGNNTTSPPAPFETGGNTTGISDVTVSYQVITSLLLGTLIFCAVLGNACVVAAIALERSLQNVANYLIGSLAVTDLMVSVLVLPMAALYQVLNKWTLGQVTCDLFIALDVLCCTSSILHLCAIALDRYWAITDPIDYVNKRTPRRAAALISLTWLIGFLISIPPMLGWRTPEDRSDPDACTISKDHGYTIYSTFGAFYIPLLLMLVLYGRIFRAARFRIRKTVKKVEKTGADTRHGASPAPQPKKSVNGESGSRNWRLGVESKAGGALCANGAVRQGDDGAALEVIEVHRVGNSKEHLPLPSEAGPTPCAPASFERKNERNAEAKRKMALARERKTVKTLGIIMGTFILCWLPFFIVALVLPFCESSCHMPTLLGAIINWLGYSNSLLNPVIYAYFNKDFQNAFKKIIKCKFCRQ
Procedure, shortened: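 Radioligand 0.5 nM [3H]8-OH-DPAT with receptor membranes in 0.25 mL 50 mM Tris·HCl pH 7.4, 1 mM EDTA, 2.5 mM MgCl2. Incubated 30 min at 37 °C. Stopped by rapid filtration on GF/C filters presoaked in 0.3% polyethylenimine, then scintillation counted. Nonspecific binding defined with methiothepin.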

[3] = target: 5-hydroxytryptamine receptor 2A (Homo sapiens, UniProt P28223); assay: Displacement of [3H]ketanserin from human recombinant 5HT2A receptor expressed in CHOK1 cell membrane; format: cell membranes, CHO-K1
Sequence of 5-hydroxytryptamine receptor 2A (P28223 whole entry): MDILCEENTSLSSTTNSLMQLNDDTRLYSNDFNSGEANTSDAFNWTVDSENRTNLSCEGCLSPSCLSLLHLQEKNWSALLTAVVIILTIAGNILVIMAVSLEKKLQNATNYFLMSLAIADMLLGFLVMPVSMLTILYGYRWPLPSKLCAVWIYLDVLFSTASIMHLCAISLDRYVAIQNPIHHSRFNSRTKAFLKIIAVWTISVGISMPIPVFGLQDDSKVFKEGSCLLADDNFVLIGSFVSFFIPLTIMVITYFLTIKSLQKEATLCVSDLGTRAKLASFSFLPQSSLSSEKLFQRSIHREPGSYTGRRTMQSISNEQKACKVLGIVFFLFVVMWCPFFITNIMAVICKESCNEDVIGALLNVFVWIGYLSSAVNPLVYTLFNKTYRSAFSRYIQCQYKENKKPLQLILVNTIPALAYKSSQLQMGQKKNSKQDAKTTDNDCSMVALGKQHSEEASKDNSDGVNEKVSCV
Procedure, shortened: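 Frozen membranes with 1 nM [3H]ketanserin in 50 mM Tris·HCl pH 7.4. Incubated 15 min at 37 °C. Harvested onto GF/C filters presoaked in 0.05% Brij. Nonspecific binding defined with mianserin.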

[4] = target: T2, 5-hydroxytryptamine receptor 2C (Homo sapiens, UniProt P28335); assay: Displacement of [3H]mesulergine from human recombinant 5HT2C receptor expressed in CHOK1 cell membrane; format: cell membranes, CHO-K1
T2 sequence (P28335 whole entry): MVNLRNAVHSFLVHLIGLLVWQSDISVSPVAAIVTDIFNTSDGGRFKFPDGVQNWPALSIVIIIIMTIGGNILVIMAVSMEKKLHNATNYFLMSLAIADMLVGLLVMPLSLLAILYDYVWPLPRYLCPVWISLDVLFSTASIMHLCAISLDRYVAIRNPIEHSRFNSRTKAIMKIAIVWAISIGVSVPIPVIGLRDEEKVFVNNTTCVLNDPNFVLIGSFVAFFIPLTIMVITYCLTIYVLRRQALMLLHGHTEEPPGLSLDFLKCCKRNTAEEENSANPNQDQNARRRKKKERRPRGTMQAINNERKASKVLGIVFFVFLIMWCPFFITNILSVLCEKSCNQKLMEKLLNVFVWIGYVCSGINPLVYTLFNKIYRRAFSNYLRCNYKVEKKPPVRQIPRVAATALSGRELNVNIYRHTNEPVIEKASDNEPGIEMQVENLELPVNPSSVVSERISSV
Procedure, shortened: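 Frozen membranes with 1 nM [3H]mesulergine in 50 mM Tris·HCl pH 7.7 containing 0.1% ascorbic acid and pargyline. Incubated 30 min at 37 °C. Stopped by rapid filtration through GF/C filters presoaked in 1% BSA. Nonspecific binding defined with mianserin.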

[5] = target: 5-hydroxytryptamine receptor 6 (Homo sapiens, UniProt P50406); assay: Displacement of [3H]LSD from human 5HT6 receptor expressed in HeLa cells; format: cell-based
Sequence of 5-hydroxytryptamine receptor 6 (P50406 whole entry): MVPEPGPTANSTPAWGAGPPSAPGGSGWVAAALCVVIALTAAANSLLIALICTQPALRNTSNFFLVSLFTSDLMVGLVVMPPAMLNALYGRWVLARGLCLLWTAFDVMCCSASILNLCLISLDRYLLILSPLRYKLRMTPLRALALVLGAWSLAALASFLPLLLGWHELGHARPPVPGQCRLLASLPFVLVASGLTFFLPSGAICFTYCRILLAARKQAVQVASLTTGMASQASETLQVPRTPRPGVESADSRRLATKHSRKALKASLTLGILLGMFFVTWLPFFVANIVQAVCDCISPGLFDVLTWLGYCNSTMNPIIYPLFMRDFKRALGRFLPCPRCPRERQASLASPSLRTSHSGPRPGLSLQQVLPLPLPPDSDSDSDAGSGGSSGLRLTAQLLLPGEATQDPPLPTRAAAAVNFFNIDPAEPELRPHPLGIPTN
Procedure, shortened: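 HeLa-cell membranes with 1.8 nM [3H]LSD in 0.25 mL 50 mM Tris·HCl pH 7.4, 10 mM MgCl2, 0.5 mM EDTA. Incubated 60 min at 37 °C. Terminated by filtration through GF/C filters presoaked in 0.3% polyethylenimine. Methiothepin used for nonspecific binding.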

Sequence of 5-hydroxytryptamine receptor 7 (P34969 whole entry): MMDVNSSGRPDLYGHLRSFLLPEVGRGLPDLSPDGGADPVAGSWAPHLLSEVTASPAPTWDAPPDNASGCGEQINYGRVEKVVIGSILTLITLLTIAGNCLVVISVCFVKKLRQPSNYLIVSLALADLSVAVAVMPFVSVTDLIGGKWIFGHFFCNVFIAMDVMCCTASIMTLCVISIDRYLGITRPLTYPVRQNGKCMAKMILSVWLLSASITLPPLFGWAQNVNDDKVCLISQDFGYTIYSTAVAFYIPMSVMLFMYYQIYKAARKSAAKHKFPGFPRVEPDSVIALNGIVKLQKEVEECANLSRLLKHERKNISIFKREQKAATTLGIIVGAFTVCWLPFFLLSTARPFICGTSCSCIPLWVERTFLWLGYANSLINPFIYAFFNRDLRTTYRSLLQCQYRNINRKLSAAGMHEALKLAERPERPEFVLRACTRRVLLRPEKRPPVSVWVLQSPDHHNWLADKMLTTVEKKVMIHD

IC50 [1] [µM]	IC50 [2] [µM]	IC50 [3] [µM]	IC50 [4] [µM]	IC50 [5] [µM]	SMILES
> 10	–	–	–	–	COc1ccc(S(=O)(=O)NCCCN2CCN(C(=O)c3ccco3)CC2)cc1
0.14	–	–	–	–	O=S(=O)(NCCCN1CCN(c2ccccc2F)CC1)c1ccc2ccccc2c1
0.089	0.044	0.352	0.057	2.84	COc1ccc(S(=O)(=O)NCCCN2CCN(c3cccc(C(F)(F)F)c3)CC2)cc1
0.949	–	–	–	–	O=S(=O)(NCCCN1CCN(Cc2ccccc2)CC1)c1ccccc1
0.107	0.039	1.82	1.35	6.92	COc1ccc(S(=O)(=O)NC(C)CCN2CCN(c3cccc(C(F)(F)F)c3)CC2)cc1 (stereo not given)
0.567	–	–	–	–	O=S(=O)(NCCCN1CCN(c2ccc(C(F)(F)F)cc2)CC1)c1ccc2ccccc2c1
0.384	–	–	–	–	COc1ccc(S(=O)(=O)NCCCN2CCN(c3ccc(C(F)(F)F)cc3)CC2)cc1
0.047	0.039	0.074	4.89	> 10	COc1ccc(S(=O)(=O)NCCCN2CCN(c3ccc(F)cc3)CC2)cc1
0.289	–	–	–	–	COc1ccc(S(=O)(=O)NCCCN2CCN(c3ccccc3F)CC2)cc1
0.223	–	–	–	–	COc1cccc(N2CCN(CCCNS(=O)(=O)c3ccc4ccccc4c3)CC2)c1
0.02	0.0046	0.085	0.241	2.63	COc1ccccc1N1CCN(CCCNS(=O)(=O)c2ccc3ccccc3c2)CC1
0.681	–	–	–	–	O=S(=O)(NCCCN1CCN(c2ccccc2)CC1)c1ccc2ccccc2c1
0.58	–	–	–	–	COc1ccc(S(=O)(=O)NC(C)CCN2CCN(c3ccccc3OC)CC2)cc1 (stereo not given)
0.012	0.029	0.095	0.091	1.96	O=S(=O)(NCCCN1CCN(c2cccc(C(F)(F)F)c2)CC1)c1ccc2ccccc2c1
0.103	–	–	–	–	COc1ccc(S(=O)(=O)NCCCN2CCN(c3ccc(Cl)c(Cl)c3)CC2)cc1
0.339	–	–	–	–	COc1ccc(S(=O)(=O)NCCCN2CCN(c3cccc(OC)c3)CC2)cc1
3.24	–	–	–	–	COc1ccc(N2CCN(CCCNS(=O)(=O)c3ccc4ccccc4c3)CC2)cc1
9.31	–	–	–	–	COc1ccc(N2CCN(CCCNS(=O)(=O)c3ccc(OC)cc3)CC2)cc1
> 10	–	–	–	–	COc1ccc(S(=O)(=O)NCCCN2CCN(C(=O)OCc3ccccc3)CC2)cc1
0.124	0.215	0.019	0.215	0.768	O=S(=O)(NCCCN1CCN(c2ccc(Cl)c(Cl)c2)CC1)c1ccc2ccccc2c1
> 10	–	–	–	–	COc1ccc(S(=O)(=O)NCCCN2CCN(c3ccccc3)CC2)cc1
–	0.272	5.17	9.67	> 10	COc1ccc(S(=O)(=O)NCCCN2CCN(c3ccccc3OC)CC2)cc1
> 10	–	–	–	–	COc1ccc(S(=O)(=O)NCCCN2CCN(c3ccc(C(C)=O)cc3)CC2)cc1
0.053	–	–	–	–	O=S(=O)(NCCCN1CCN(c2ccc(F)cc2)CC1)c1ccc2ccccc2c1
0.377	–	–	–	–	COc1ccc(S(=O)(=O)NC(C)CCN2CCN(c3ccccc3)CC2)cc1 (stereo not given)
> 10	–	–	–	–	COc1ccc(S(=O)(=O)NCCCN2CCN(c3ccc([N+](=O)[O-])cc3)CC2)cc1
0.373	–	–	–	–	COc1ccc(S(=O)(=O)NC(C)CCN2CCN(c3ccc(F)cc3)CC2)cc1 (stereo not given)

SMILES	IC50 [1] [µM]	IC50 [2] [µM]	IC50 [3] [µM]	IC50 [4] [µM]	IC50 [5] [µM]
O=S(=O)(NCCCN1CCN(Cc2ccccc2)CC1)c1ccc2ccccc2c1	0.476	–	–	–	–
